Reference: PMC5196489 (International Journal for Parasitology: Drugs and Drug …, 2016)
Entries after “also recorded” stand apart in the source; their conditions may differ. Values belong to the compound of their own block, whether it stands above or below them.

Legend:
Sm.5HTRL [1] = target: T1, Sm.5HTRL (Schistosoma mansoni, UniProt A0A173FEI8); experiment: cAMP biosensor; type: cell-based; details: for block of Sm.5HTRL dependent cAMP generation in vitro: Fig. 1; for IC50: read-out: IC50 Sm.5HTRL, inhibition of 5-HT (0.8 μM) evoked cAMP generation, HEK293 cells co-transfected with 22-F cAMP biosensor, IBMX 200 μM
T1 sequence (A0A173FEI8 1-547): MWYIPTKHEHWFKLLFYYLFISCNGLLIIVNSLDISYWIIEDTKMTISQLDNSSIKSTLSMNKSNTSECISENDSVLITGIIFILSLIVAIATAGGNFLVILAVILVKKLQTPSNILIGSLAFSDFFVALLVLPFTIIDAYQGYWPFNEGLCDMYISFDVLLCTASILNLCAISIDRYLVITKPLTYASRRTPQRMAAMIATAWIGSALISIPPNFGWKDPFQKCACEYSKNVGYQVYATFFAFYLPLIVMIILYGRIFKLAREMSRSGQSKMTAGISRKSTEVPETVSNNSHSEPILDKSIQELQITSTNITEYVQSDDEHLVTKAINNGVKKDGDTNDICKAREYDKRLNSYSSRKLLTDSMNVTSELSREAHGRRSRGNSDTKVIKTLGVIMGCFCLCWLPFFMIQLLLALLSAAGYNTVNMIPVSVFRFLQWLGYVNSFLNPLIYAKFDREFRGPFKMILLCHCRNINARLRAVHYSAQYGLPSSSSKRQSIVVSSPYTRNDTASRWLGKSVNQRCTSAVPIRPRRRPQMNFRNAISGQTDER

larval schistosomules [2] = experiment: Schistosomule mobility; type: cell-based, Schistosoma mansoni; details: for IC50: Schistosoma mansoni, 0.5 h, read-out: IC50 schistosomule
Method in brief: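 S. mansoni PR-1 cercariae mechanically transformed, tails removed on Percoll, kept in modified Basch medium without serotonin (37 °C, 5% CO2); about 200 per 0.5 mL well. Basal movement recorded first, then 5-HT (10 μM), then rising doses of test compound added at 20x. Incubated 30 min before a 1 min video. Mobility scored as body-length deviations >20% from the mean per minute.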

adult S. mansoni = experiment: Adult schistosome mobility assay; type: cell-based, Schistosoma mansoni
larval schistosomules [3] = details: ref Chan et al., 2014; cited from earlier work
[4] = test system: human 5-HT7 receptor (Hs.5HT7R); details: ref Farrell et al., 2016; cited from earlier work
Sm.5HTRL [5] = target: T1, Sm.5HTRL; details: chemical screening data; ref Chan et al., 2016b; cited from earlier work

Compound: COc1cc2c(cc1O)C[C@H]1c3c(cc(O)c(OC)c3-2)CCN1C [Boldine, (+)boldine]
- block of Sm.5HTRL dependent cAMP generation in vitro (Sm.5HTRL [1]): completely blocked
- IC50 (Sm.5HTRL [1]): 1.1 ± 0.1 µM
- IC50 (larval schistosomules [2]): 2.5 ± 1.4 µM
- effect on 5-HT stimulated motility (adult S. mansoni; female adult worms, increasing 5-HT): high doses of 5-HT were competent at restoring motility

Compound: CSc1ccc2c(c1)C(N1CCN(C)CC1)Cc1ccccc1S2 (centres unmarked) [methiothepin, reference compound]
- effect on 5-HT stimulated schistosomule contractility (larval schistosomules [2]; 5-HT 10 μM plus methiothepin 10 μM, Fig. 2A): reversed this effect

Compound: NCCc1c[nH]c2ccc(O)cc12 [5-HT, 5-hydroxytryptamine, reference compound]
- increase in schistosomule contractility (larval schistosomules [2]; 5-HT 10 μM versus basal movement in media lacking 5-HT): 3–5 fold
- effect of 5-HT on adult worm movement (adult S. mansoni; control worms, Fig. 4C&D): stimulated movement, most evident in female worms

- IC50 (Sm.5HTRL [1]): 15.2 ± 3.3 µM
Compound: CN1CCc2cccc3c2[C@H]1Cc1ccc(O)c(O)c1-3 [Apomorphine, R-(−)-apomorphine, reference compound]
- IC50 (larval schistosomules [2]): 24.2 ± 15.1 µM
- effect on schistosomule contractility (larval schistosomules [3]): inhibits schistosomule contractility

Compound: COc1cc2c3c(c1OC)-c1ccccc1C[C@H]3N(C)CC2 [Nuciferine, (−)nuciferine]
- action at the human 5-HT7 receptor [4]: inverse agonist
- block of Sm.5HTRL dependent cAMP generation in vitro (Sm.5HTRL [1]): completely blocked
- IC50 (Sm.5HTRL [1]): 0.24 ± 0.04 µM
- inhibition of larval contractions / schistosomule motility (larval schistosomules [2]; 5-HT 10 μM plus increasing doses of aporphine, Fig. 2): particularly effective at inhibiting larval contractions
- IC50 (larval schistosomules [2]): 0.62 ± 0.22 µM
- effect on basal motility (adult S. mansoni; female adult worms, drug 10 μM, 2 h, p < 0.01 versus p < 0.05): more effective than the other ligands
- effect on 5-HT stimulated motility (adult S. mansoni; male adult worms, increasing 5-HT (≤1 mM)): no 5-HT stimulated motility even at the highest 5-HT doses; also recorded: nuciferine action not reversed by 5-HT

Compound: CC(C)C[C@H]1C(=O)N2CCC[C@H]2[C@]2(O)O[C@](NC(=O)[C@@H]3C=C4c5cccc6[nH]c(Br)c(c56)C[C@H]4N(C)C3)(C(C)C)C(=O)N12 [bromocriptine]
- inhibition at Sm.5HTRL (Sm.5HTRL [5]): potent, and long lasting inhibition

Compound: COc1ccc2c(c1O)-c1c3c(cc4c1[C@H](C2)N(C)CC4)OCO3 [Bulbocapnine, (+)-Bulbocapnine]
- IC50 (Sm.5HTRL [1]): 15.2 ± 2.5 µM
- IC50 (larval schistosomules [2]): 76.1 ± 17.8 µM
